Test results: ChEMBL document CHEMBL1134499, “Structure-activity relationships of 1,4-dihydro-(1H,4H)-quinoxaline-2,3-diones as N-methyl-D-aspartate (glycine site) receptor antagonists. 1. Heterocyclic substituted 5-alkyl derivatives” (J Med Chem, 2001)
Converted amounts (≈) assume the structure as drawn.

Key:
Glutamate NMDA receptor = assay: Binding affinity at glycine binding site of NMDA receptor in rat cortical membranes by [3H]L-689,560 displacement.; type: cell membranes, Membrane
[1] = Solubility in 0.1 M aqueous D-arginine at pH 9
Rattus norvegicus = species: Rattus norvegicus; assay: Inhibition of NMDA-induced depolarizations in rat cortical wedges.; type: functional
Mus musculus [2] = assay: Ability to prevent NMDA-induced hyperlocomotion in the mouse following iv administration of 3 mg/kg dose; 3/10; type: functional
Mus musculus [3] = assay: Ability to prevent NMDA-induced hyperlocomotion in the mouse following iv administration of 10 mg/kg dose; 5/10; type: functional
Mus musculus [4] = assay: Ability to prevent NMDA-induced hyperlocomotion in the mouse following iv administration of 15 mg/kg dose; 3/10; type: functional
[5] = Solubility in water at pH 4-5; type: physicochemical
Mus musculus [6] = assay: Ability to prevent NMDA-induced hyperlocomotion in the mouse following iv administration of 20 mg/kg dose; 1/9; type: functional
Mus musculus [7] = assay: Ability to prevent NMDA-induced hyperlocomotion in the mouse following iv administration of 30 mg/kg dose; 10/10; type: functional
[8] = Solubility in 0.1 m aqueous D-arginine at pH 9; type: physicochemical
Mus musculus [9] = assay: Ability to prevent NMDA-induced hyperlocomotion in the mouse following iv administration of 20 mg/kg dose; 0/6; type: functional
Mus musculus [10] = assay: Ability to prevent NMDA-induced hyperlocomotion in the mouse following iv administration of 10 mg/kg dose; 2/9; type: functional
Mus musculus [11] = assay: Ability to prevent NMDA-induced hyperlocomotion in the mouse following iv administration of 20 mg/kg dose; 6/9; type: functional
In short: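 CD1 mice (25-30 g) received NMDA 300 mg/kg sc. Test compound was given iv via a tail vein 15 min before NMDA, dissolved in buffered saline (pH 7-9) or 0.1 M aqueous D-arginine; saline-dosed controls; usually 9-10 mice per dose. Time to onset and duration of hyperlocomotion recorded up to 15 min. Score = number of animals reaching 15 min post-NMDA.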

Mus musculus [12] = assay: Ability to prevent NMDA-induced hyperlocomotion in the mouse following iv administration of 30 mg/kg dose; 5/9; type: functional
Mus musculus [13] = assay: Ability to prevent NMDA-induced hyperlocomotion in the mouse following iv administration of 3 mg/kg dose; 0/9; type: functional
Mus musculus [14] = assay: Ability to prevent NMDA-induced hyperlocomotion in the mouse following iv administration of 20 mg/kg dose; 0/9; type: functional

| IC50 (Glutamate NMDA receptor) | EC50 (Rattus norvegicus) | Structure (SMILES) | also measured |
| --- | --- | --- | --- |
| 2000 nM | – | Oc1nc2cc(Cl)c(Cl)cc2nc1O [2,3-DIHYDROXY-6,7-DICHLOROQUINOXALINE] | – |
| 25 nM | – | Oc1nc2cc(Cl)c(Cl)c(Cn3cncn3)c2nc1O | solubility [1]: < 10 µg/mL |
| 1.4 nM | 1100 nM | O=c1[nH]c2cc(Cl)c(Cl)c([N+](=O)[O-])c2[nH]c1=O [LICOSTINEL] | No. protected/ No.dosed (Mus musculus [2]): 3; No. protected/ No.dosed (Mus musculus [3]): 5; No. protected/ No.dosed (Mus musculus [4]): 3 |
| 30 nM | 4100 nM | Oc1nc2cc(Cl)c(Cl)c(Cc3ccccn3)c2nc1O | solubility [5]: < 1000 µg/mL |
| 109 nM | – | Cc1nccn1Cc1c(Cl)c(Cl)cc2nc(O)c(O)nc12 | – |
| 78 nM | – | Cn1nnc(Cc2c(Cl)c(Cl)cc3nc(O)c(O)nc23)n1 | – |
| 1 nM | 350 nM | Oc1nc2cc(Cl)c(Cl)c(Cn3ccnn3)c2nc1O | – |
| 190 nM | – | Cc1ncnn1Cc1c(Cl)c(Cl)cc2nc(O)c(O)nc12 | – |
| 7.6 nM | 88 nM | CN1CCN(Cc2cn(Cc3c(Cl)c(Cl)cc4nc(O)c(O)nc34)nn2)CC1 | No. protected/ No.dosed (Mus musculus [6]): 1; solubility [5]: > 10000 µg/mL |
| 1200 nM | 16000 nM | C[C@@H]1CN(O)C(=O)[C@@H]1N | No. protected/ No.dosed (Mus musculus [7]): 10; No. protected/ No.dosed (Mus musculus [3]): 5 |
| 81 nM | 1090 nM | Oc1nc2cc(Cl)c(Cl)c(Cn3cnnc3)c2nc1O | – |
| 0.75 nM | 290 nM | CCC(c1c(Cl)c(Cl)cc2nc(O)c(O)nc12)n1ccnn1 (stereo unspecified) | solubility [8]: < 1000 µg/mL; No. protected/ No.dosed (Mus musculus [9]): 0 |
| 23 nM | 1300 nM | Oc1nc2cc(Cl)c(Cl)c(Cn3ccnc3)c2nc1O | – |
| 24 nM | 640 nM | Cc1ncn(Cc2c(Cl)c(Cl)cc3nc(O)c(O)nc23)n1 | – |
| 4 nM | 420 nM | CCC(c1c(Cl)c(Cl)cc2nc(O)c(O)nc12)n1cncn1 (stereo unspecified) | solubility [8]: ~1000 µg/mL (≈ 2940 µM) |
| 5 nM | – | Oc1nc2cc(Cl)c(Cl)c(Cn3cccn3)c2nc1O | solubility [1]: < 10 µg/mL |
| 2.6 nM | 90 nM | CCC(c1c(Cl)c(Cl)cc2nc(O)c(O)nc12)n1cnnc1 (stereo unspecified) | No. protected/ No.dosed (Mus musculus [10]): 2; No. protected/ No.dosed (Mus musculus [11]): 6; solubility [8]: > 5000 µg/mL; No. protected/ No.dosed (Mus musculus [12]): 5; No. protected/ No.dosed (Mus musculus [13]): 0 |
| 3.1 nM | 90 nM | CCC(c1c(Cl)c(Cl)cc2nc(O)c(O)nc12)n1ccnc1 (stereo unspecified) | No. protected/ No.dosed (Mus musculus [14]): 0 |
| 6 nM | 150 nM | CCN(CC)Cc1cn(Cc2c(Cl)c(Cl)cc3nc(O)c(O)nc23)nn1 | No. protected/ No.dosed (Mus musculus [14]): 0 |

| Structure (SMILES) | IC50 (Glutamate NMDA receptor) | EC50 (Rattus norvegicus) | also measured |
| --- | --- | --- | --- |
| CCCn1cnc(Cc2c(Cl)c(Cl)cc3nc(O)c(O)nc23)c1 | 4.4 nM | 350 nM | No. protected/ No.dosed (Mus musculus [11]): 6; solubility [5]: > 10000 µg/mL |
